Experimental data reported in article PMC5760267 (ChemMedChem, 2016).

Molecular target: human immunoproteasome β5i (Homo sapiens, UniProt P20618+P28062)
Assay: IC50 against β5i
Type: biochemical
Conditions: relative to the P1-β-Ala parents PKS2251 and PKS2252, respectively
Summary of the method: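 Human immunoproteasome β5i activity was read as ac-ANW-AMC hydrolysis, and constitutive β5c activity as suc-LLVY-AMC hydrolysis. IC50s were determined by a previously reported method. Apparent selectivity index = IC50β5c / IC50β5i. Data reported as mean ± SEM.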

Row | reduction of potency against β5i | SMILES
1 | 58 fold | C[C@H](NC(=O)C[C@H](CC(=O)NC(C)(C)C)NC(=O)CCc1ccccc1)C(=O)NCc1cccc2ccccc12 [PKS2278]
2 | 2.5 fold | Cc1ccc(S(=O)(=O)N[C@H](CC(=O)N[C@@H](C)C(=O)NCc2cccc3ccccc23)CC(=O)NC(C)(C)C)cc1 [PKS2279]

Same assay, conditions: β5i over β5c

Row | SIapp: apparent selectivity index = IC50β5c / IC50β5i | SMILES
3 | 465 | Cc1cc(C(=O)N[C@@H](CC(=O)NC(C)(C)C)C(=O)N[C@@H](C)CC(=O)NCc2cccc3ccccc23)no1 [PKS2249]
4 | 1333 | C[C@@H](CC(=O)NCc1cccc2ccccc12)NC(=O)[C@H](CC(=O)NC(C)(C)C)NC(=O)CCc1ccccc1 [PKS2251]
5 | 13600 | Cc1ccc(S(=O)(=O)N[C@@H](CC(=O)NC(C)(C)C)C(=O)N[C@@H](C)CC(=O)NCc2cccc3ccccc23)cc1 [PKS2252]
6 | 2521 | Cc1ccc(S(=O)(=O)N[C@H](CC(=O)N[C@@H](C)C(=O)NCc2cccc3ccccc23)CC(=O)NC(C)(C)C)cc1 [PKS2279]
